Assay results as given in PubChem BioAssay.
The source made the active and inactive calls.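 How the source made its calls, unless noted: active means visual image review flags a hit and inhibition of aggregation exceeds 20%; inconclusive means visual hit but inhibition at or below 20%; inactive means no hit on visual image review.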

Assays:
[1] = inhibitors of TNFa-induced NFkB p65 translocation, primary screen, imaging, HUVEC, MLSMR starter and 10KST1 sets (AID 438;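 active means inhibition above 20% together with a positive visual image hit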;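 further: compound added about 3h40 before a 20 min TNFalpha stimulation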;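 on inhibition: signal is the nuclear over cytoplasmic p65 intensity ratio per well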); conditions: HUVEC TNFa-induced p65 nuclear translocation; cell count: measured here: nuclei count (cytotoxicity indicator), at 2.08 µM; inhibition: at 2 µM, stronger effect = higher value, 0% TNFa-plus-vehicle, 100% no-TNFa wells
[2] = inhibitors of mutant huntingtin aggregation, primary screen, imaging, exon1htt(103Q)mCFP cells, high-content imaging (AID 483); conditions: exon1htt(103Q)mCFP cell line, aggregate imaging, at 2 µM; inhibition of aggregation: stronger effect = higher value; nuclei count: measured here: cell count, toxicity;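 further: compound exposure lasted 3 days before fixation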;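 on nuclei count: percent of the per-plate median nuclei count of sample wells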
[3] = inhibitors of E-selectin induction by TNFa, primary screen, imaging, HUVEC, immunofluorescence, MLSMR starter and 10KST1 sets (AID 487;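 active means visually confirmed hit in the image check and inhibition above 20%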;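 on inhibition: signal is fraction of cell area covered by stained E-selectin grains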;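 on nuclei count: 100% = median nuclei count of all wells on the same plate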); conditions: HUVEC TNFalpha-induced E-selectin immunofluorescence imaging, at 2 µM; inhibition: stronger effect = higher value; nuclei count: measured here: cell number, toxicity
[4] = biological target: Voltage-gated potassium channel subunit beta-2 (Rattus norvegicus) (UniProt P62483); assay: KvBeta enzyme negative modulators, primary screen, biochemical, NADPH fluorescence (AID 622;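 active means fluorescence slope higher than the sample average by over 3 SD, cut at about -0.22 in these data, passing the limit was not always enough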;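 further: slope of raw intensity against log time taken from 70 to 1610 s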); conditions: recombinant KvBeta, 4-cyanobenzaldehyde reduction, at 10 µM, stronger effect = higher value
[5] = biological target: Voltage-gated potassium channel subunit beta-2 (Rattus norvegicus) (UniProt P62483); assay: KvBeta positive modulators, primary screen, biochemical, NADPH fluorescence (AID 623;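 active means NADPH fluorescence slope more negative than the mean of all samples by about 3 SD, 99.7% confidence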;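 further: fluorescence intensity change per second fitted from 20 to 320 s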); conditions: Recombinant KvBeta, NADPH fluorescence decrease slope, 10 min; at 10 µM; stronger effect = lower value
[6] = biological target: Muscarinic acetylcholine receptor M4 (Homo sapiens) (UniProt P08173); assay: compounds altering M4/GIRK thallium flux, either direction, primary screen, M4 allosteric agonist project, cell-based, HEK293 M4/GIRK, BTC-AM (AID 625;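 active means fluorescence slope after compound addition differing from the mean of all tested samples at 99.7% confidence, mostly higher but some lower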;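 further: thallium influx through GIRK channels coupled to M4 in HEK293 cells with BTC-AM dye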); conditions: at 10 µM, actives lie on both sides
Procedure, shortened: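 assay system = HEK293 cells with M4 receptor and GIRK channels | medium = pH 7.3 thallium assay buffer | doses = 10 µM final, single point | timing = cells overnight at 37 °C, BTC-AM loading 1 h, reads 2 min total | signal = BTC-AM fluorescence, 1 Hz kinetic reads | read-out = post-addition slope, 15–24 s, of baseline-normalized fluorescence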

[7] = inhibitors of Sendai virus-induced IRF3 signaling, primary screen, TLR/RLR signaling modifier project, cell-based, Sendai virus stimulus, luciferase, 10K MLSCN set (AID 602276;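 active means inhibition at or above 50% at 10 µM; inactive means inhibition below 50%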;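 further: firefly luciferase from ISG56 promoter only with Renilla not read in this screen; 0% = Sendai virus plus DMSO and 100% = medium plus DMSO without virus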); conditions: HEK293 RL24 IRF3 luciferase reporter, at 10 µM, stronger effect = higher value
[8] = inhibitors of poly I:C-induced TLR3 signaling, primary screen, cell-based, poly I:C stimulus, luciferase, 10K MLSCN set (AID 602277;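 active means inhibition of the reporter signal at or above 50%; inactive means inhibition below 50%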); conditions: HEK293-TLR3 RL24 IRF3 luciferase reporter, at 10 µM, stronger effect = higher value

Sequence of Muscarinic acetylcholine receptor M4 (Homo sapiens) (P08173 whole entry, looked up): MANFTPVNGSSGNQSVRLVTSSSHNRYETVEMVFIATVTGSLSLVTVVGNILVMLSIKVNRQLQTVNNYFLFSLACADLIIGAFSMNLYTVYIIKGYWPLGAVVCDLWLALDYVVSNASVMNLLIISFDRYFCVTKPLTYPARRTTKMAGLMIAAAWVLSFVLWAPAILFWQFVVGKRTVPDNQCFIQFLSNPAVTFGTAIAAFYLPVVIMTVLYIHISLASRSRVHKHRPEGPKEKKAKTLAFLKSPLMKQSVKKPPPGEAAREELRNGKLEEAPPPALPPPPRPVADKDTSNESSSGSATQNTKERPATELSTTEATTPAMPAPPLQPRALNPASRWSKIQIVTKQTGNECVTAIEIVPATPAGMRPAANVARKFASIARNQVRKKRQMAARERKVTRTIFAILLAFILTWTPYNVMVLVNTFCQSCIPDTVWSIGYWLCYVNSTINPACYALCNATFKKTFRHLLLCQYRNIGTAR
Sequence of Voltage-gated potassium channel subunit beta-2 (Rattus norvegicus) (P62483 whole entry, looked up): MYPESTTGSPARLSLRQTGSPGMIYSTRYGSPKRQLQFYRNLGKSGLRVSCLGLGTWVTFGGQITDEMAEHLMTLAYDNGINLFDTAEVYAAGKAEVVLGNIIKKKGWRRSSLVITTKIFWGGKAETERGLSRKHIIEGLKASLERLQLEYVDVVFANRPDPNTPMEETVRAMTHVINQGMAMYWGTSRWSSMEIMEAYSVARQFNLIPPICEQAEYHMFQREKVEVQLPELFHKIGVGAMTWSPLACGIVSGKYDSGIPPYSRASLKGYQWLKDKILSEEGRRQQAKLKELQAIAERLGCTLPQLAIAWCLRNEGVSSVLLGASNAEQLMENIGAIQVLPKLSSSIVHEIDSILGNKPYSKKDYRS

Row | Compound | cell count [1] | inhibition [1] | inhibition of aggregation [2] | nuclei count [2] [%] | inhibition [3] | nuclei count [3] [%] | fluorescence slope [4] | NADPH fluorescence slope [5] | fluorescence slope [6] | inhibition [7] | inhibition [8]
1 | Cc1ccc(NCc2nnc(SCC(=O)NCc3ccco3)n2CC2CCCO2)cc1Cl (centres undefined) | 331 | -11.8% (inactive) | 13.3% (inactive) | 80.1 | 4.6% (inactive) | 106 | -0.505 (inactive) | 2.3e-05 (inactive) | 0.00472 (inactive) | -1.38% (inactive) | -3.61% (inactive)
2 | Cn1c(CN2CCOCC2)nc2cc(NC(=O)c3ccccc3Cl)ccc21 | 463 | 7.9% (inactive) | -4.3% (inactive) | 102 | -19.9% (inactive) | 113 | -0.588 (inactive) | -2.3e-05 (inactive) | 0.00633 (inactive) | 8.55% (inactive) | 2.36% (inactive)
3 | O=C(Nc1nc2ccc(S(=O)(=O)N3CCCC3)cc2s1)C1CCCO1 (centres undefined) | 504 | -12.6% (inactive) | -7.9% (inactive) | 55.6 | 28.1% (inactive) | 93.1 | -0.455 (inactive) | -4.6e-05 (inactive) | 0.00425 (inactive) | 14.9% (inactive) | 15.2% (inactive)
4 | COc1ccc(C(CNC(=O)CN2C(=O)NC3(CC(C)CC(C)(C)C3)C2=O)N2CCOCC2)cc1 (centres undefined) | 427 | 8.4% (inactive) | 13.7% (inactive) | 97.7 | -57% (inactive) | 115 | -0.413 (inactive) | 3.8e-05 (inactive) | 0.00559 (inactive) | -2.17% (inactive) | -5.07% (inactive)
5 | Cc1ccc(-n2ncc3c(N4CCN(c5ccc(F)cc5)CC4)ncnc32)c(C)c1 | 514 | -6.8% (inactive) | 4.6% (inactive) | 83.4 | 32.4% (inactive) | 92.4 | -0.521 (inactive) | -0.000115 (inactive) | 0.00599 (inactive) | -19.8% (inactive) | -65.4% (inactive)
6 | Cc1ccc(S(=O)(=O)NCC2CCC(C(=O)NCCCN3CCOCC3)CC2)cc1 (centres undefined) | 305 | 1.9% (inactive) | 26.8% (inactive) | 80.7 | -24.4% (inactive) | 112 | -0.564 (inactive) | -0.000104 (inactive) | 0.00513 (inactive) | 13% (inactive) | 22.2% (inactive)
7 | CCCC(=O)Nc1ccc(OCC(=O)OC)cc1 | 402 | -15.4% (inactive) | 5.1% (inactive) | 98.2 | 8% (inactive) | 84.9 | -0.439 (inactive) | -1.2e-05 (inactive) | 0.00585 (inactive) | 11% (inactive) | 21.9% (inactive)
8 | O=C(c1cc2ccccc2oc1=O)N1CCSC1c1ccco1 (centres undefined) | 310 | 5.3% (inactive) | 3.2% (inactive) | 102 | -24.5% (inactive) | 112 | -0.398 (inactive) | -9.8e-05 (inactive) | 0.00556 (inactive) | 12.5% (inactive) | 22% (inactive)
9 | Cc1ccc(S(=O)(=O)N2CCN(C(=O)CN3C(=O)NC4(CCOc5ccccc54)C3=O)CC2)cc1 (centres undefined) | 697 | -3.3% (inactive) | 8.6% (inactive) | 106 | -38.5% (inactive) | 112 | -0.44 (inactive) | -0.000543 (inactive) | 0.00414 (inactive) | -12.9% (inactive) | -7.58% (inactive)
10 | CCOC(=O)c1sc(NC(=O)CSc2nc3c(cc2C#N)CCC3)c(C#N)c1C | 775 | -6.4% (inactive) | -2.5% (inactive) | 94.5 | -140% (inactive) | 140 | -0.457 (inactive) | 2.2e-05 (inactive) | 0.00501 (inactive) | 18.5% (inactive) | 18.8% (inactive)
11 | Cc1ccc(OCC(=O)N2CCN(C(=O)CCC3CCCC3)CC2)cc1 | 319 | 0.5% (inactive) | -30.7% (inactive) | 84.9 | -1.5% (inactive) | 108 | -0.242 (inactive) | -1.9e-05 (inactive) | 0.00663 (inactive) | 12% (inactive) | 11.5% (inactive)
12 | CC(C)C(=O)Nc1nnc(CCc2nnc(NC(=O)C(C)C)s2)s1 | 793 | -10.1% (inactive) | 9.8% (inactive) | 89.2 | -80.3% (inactive) | 114 | -0.552 (inactive) | 1.7e-05 (inactive) | 0.00508 (inactive) | 14.6% (inactive) | 19.9% (inactive)
13 | CC(=O)c1nnn(-c2nc(N3CCCC3)nc(N(c3ccccc3)c3ccccc3)n2)c1C | 558 | 8.9% (inactive) | 2.6% (inactive) | 109 | 51.9% (inactive) | 95.1 | -0.58 (inactive) | -5.5e-05 (inactive) | 0.00803 (inactive) | 15.9% (inactive) | 26.9% (inactive)
14 | CC(C)=CC/C=C1\CCC(C(=O)O)C(C(=O)O)C1 (centres undefined) | 661 | -6.8% (inactive) | -3.8% (inactive) | 116 | -30.8% (inactive) | 100 | -0.52 (inactive) | -1.4e-05 (inactive) | 0.00515 (inactive) | 15.6% (inactive) | 13.1% (inactive)
